This passage reports EC50, Inhibition and NA results from ChEMBL document CHEMBL1145845, “Acetogenins as selective inhibitors of the human ovarian 1A9 tumor cell line” (2003).

In experiment [1] the test system is 1A9/ptx-10. The experiment in a line: Effective dose required for inhibitory activity against PTX10 human tumor cell line. To be noted: read-out: ED50 (the source's name). In kind it is functional. A digest of the protocol:
(§1)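 Human tumor lines were grown in RPMI-1640 with 25 mM HEPES, 0.25% sodium bicarbonate, 10% FBS and 100 µg/mL kanamycin. KB-VIN is a vincristine-resistant KB subline, and PTX10 is a 1A9 subline with mutated β-tubulin. Trypsinized cells (1500–7500/well) got compound from DMSO stock for 3 days continuous. Cells were fixed with cold 50% TCA, stained with 0.4% SRB, and read at 562 nm. ED50 is the 50% growth-reduction concentration; not active means ≤5% inhibition at the top concentration.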

Experiment [2] has as its system CAKI-1. The experiment in a line: Effective dose required for inhibitory activity against CAK1 human tumor cell line. Format: functional. To be noted: read-out: ED50 (the source's name). In short, it runs like this: as §1
The test system of experiment [3] is MCF7. The experiment can be described thus: Percent inhibition against MCF-7 human tumor cell line at <5 ug/mL. In kind it is functional.
Experiment [4] relates to KB. The experiment in a line: Effective dose required for inhibitory activity against KB human tumor cell line. Format: functional. To be noted: read-out: ED50 (the source's name). A digest of the protocol: as §1
For another experiment, the system named is 1A9. The experiment in a line: Effective dose required for inhibitory activity against 1A9 human tumor cell line. To be noted: read-out: ED50 (the source's name). In kind it is functional. A digest of the protocol:
as §1

Experiment [5] deals with HOS. The experiment can be described thus: Effective dose required for inhibitory activity against HOS human tumor cell line. To be noted: read-out: ED50 (the source's name). Format: functional. In short, it runs like this:
as §1

Another experiment relates to A549. The experiment in a line: Effective dose required for inhibitory activity against A549 human tumor cell line. Format: functional. To be noted: read-out: ED50 (the source's name). A digest of the protocol: as §1
Experiment [6] relates to SK-MEL-2. The experiment in a line: Effective dose required for inhibitory activity against SK-MEL-2 human tumor cell line. In kind it is functional. To be noted: read-out: ED50 (the source's name). A digest of the protocol: as §1
Another experiment relates to HCT-8. The experiment can be described thus: Effective dose required for inhibitory activity against HCT-8 human tumor cell line. In kind it is functional. To be noted: read-out: ED50 (the source's name). In short, it runs like this:
as §1

A further experiment has as its system PC-3. The experiment in a line: Effective dose required for inhibitory activity against PC-3 human tumor cell line. In kind it is functional. To be noted: read-out: ED50 (the source's name). A digest of the protocol: as §1
Experiment [7] deals with KB. The experiment in a line: Effective dose required for inhibitory activity against KB-VIN human tumor cell line. Format: functional. To be noted: read-out: ED50 (the source's name). A digest of the protocol:
as §1

The subject of experiment [8] is 1A9/ptx-10. The experiment can be described thus: Percent inhibition against PTX10 human tumor cell line at >10 ug/mL. Format: functional.
Experiment [9] concerns HOS. The experiment in a line: Effective dose required for inhibitory activity against HOS human tumor cell line; Not active. Format: functional, cell-based. In short, it runs like this:
as §1

Experiment [10] concerns MCF7. The experiment can be described thus: Effective dose required for inhibitory activity against MCF-7 human tumor cell line. Format: functional. To be noted: read-out: ED50 (the source's name). A digest of the protocol: as §1
Experiment [11] has as its system CAKI-1. The experiment in a line: Effective dose required for inhibitory activity against CAK1 human tumor cell line; Not active. In kind it is functional, cell-based. A digest of the protocol:
as §1

The test system of experiment [12] is SK-MEL-2. The experiment in a line: Effective dose required for inhibitory activity against SK-MEL-2 human tumor cell line; Not active. Format: functional, cell-based. In short, it runs like this:
as §1

In brackets after ≈: the same amount, converted by molar mass. Activity calls are given as the source filed them.

By Inhibition is commonly meant the relative decrease from the control value, in per cent. Read a high Inhibition as a strong effect. With `CCCCCCCCCCCC[C@@H](O)[C@H]1CC[C@H]([C@H](O)CCCC[C@H](O)CCCCC[C@@H](O)CC2=CC(C)OC2=O)O1` (some centres not stated) [ANNONACIN], the EC50 turned out to be 6 µg/mL (≈ 10.1 µM) in the experiment on 1A9/ptx-10 [1]; 9.8 µg/mL (≈ 16.4 µM) in the experiment with CAKI-1 [2]; 7.5 µg/mL (≈ 12.6 µM) in the experiment on KB [4]; 0.07 µg/mL (≈ 0.117 µM) in the experiment on 1A9; 8.2 µg/mL (≈ 13.7 µM) in the experiment with HOS [5]; 7.8 µg/mL (≈ 13.1 µM) with A549. In addition, the EC50 turned out to be 13.8 µg/mL (≈ 23.1 µM) with SK-MEL-2 [6], 7.9 µg/mL (≈ 13.2 µM) with HCT-8, 8.2 µg/mL (≈ 13.7 µM) in the experiment with PC-3 and 10.3 µg/mL (≈ 17.3 µM) with KB [7]. Moreover, the Inhibition in the experiment with MCF7 [3] stood at 62%.
`CCCCCCCCCCCC[C@@H](O)[C@H]1CC[C@H]([C@H](O)CCCCC(O)CCCCCCCC2=C[C@H](C)OC2=O)O1` (some centres not stated): the EC50 was 5 µg/mL (≈ 8.61 µM) with 1A9/ptx-10 [1]; 13.9 µg/mL (≈ 23.9 µM) with CAKI-1 [2]; 7.6 µg/mL (≈ 13.1 µM) in the experiment with KB [4]; 0.1 µg/mL (≈ 0.172 µM) in the experiment on 1A9; 9.8 µg/mL (≈ 16.9 µM) in the experiment with HOS [5]; 9.8 µg/mL (≈ 16.9 µM) with A549. Also, the EC50 with SK-MEL-2 [6] came out at 14.2 µg/mL (≈ 24.4 µM); with HCT-8, 10.8 µg/mL (≈ 18.6 µM); with PC-3, 8.1 µg/mL (≈ 13.9 µM); with KB [7], 12.5 µg/mL (≈ 21.5 µM). For the same molecule, the Inhibition in the experiment on MCF7 [3] was 55%.
On to `CCCCCCCCCCCC[C@@H](O)[C@H]1CC[C@H]([C@H](O)CCCCC(=O)CCCCCCCC2=C[C@H](C)OC2=O)O1`, for which the EC50 is above 20 µg/mL in the experiment with KB [4]; 0.76 µg/mL (≈ 1.31 µM) in the experiment with 1A9; above 20 µg/mL in the experiment on A549; above 20 µg/mL in the experiment on SK-MEL-2 [6]; above 20 µg/mL with HCT-8; above 20 µg/mL in the experiment on PC-3. In addition, the EC50 in the experiment with KB [7] is above 20 µg/mL; in the experiment on MCF7 [10], 9.5 µg/mL (≈ 16.4 µM). In addition, in the experiment on 1A9/ptx-10 [8], the Inhibition is listed as 31%. For the same molecule, the NA result in the experiment on HOS [9] and with CAKI-1 [11] was “inactive” throughout.
In the case of `CCCCC(O)C(O)C/C=C\CC[C@H](O)[C@@H]1CC[C@@H](CCCCCCCCCCCC[C@H](O)CC2=C[C@H](C)OC2=O)O1` (some centres not stated), the EC50 is above 20 µg/mL in the experiment on CAKI-1 [2]; above 20 µg/mL in the experiment on KB [4]; 0.87 µg/mL (≈ 1.46 µM) with 1A9; above 20 µg/mL in the experiment with A549; above 20 µg/mL in the experiment with SK-MEL-2 [6]; above 20 µg/mL with HCT-8. The EC50 with PC-3 was above 20 µg/mL; in the experiment on KB [7] it was above 20 µg/mL; in the experiment with MCF7 [10] it was 14.3 µg/mL (≈ 24 µM). In addition, the Inhibition in the experiment on 1A9/ptx-10 [8] amounted to 25%. In addition, the NA result in the experiment on HOS [9] was “inactive”.
With `CCCCCCCCCCCC[C@@H](O)[C@H]1CC[C@H]([C@H](O)CCCCCC(O)CCCC[C@@H](O)CC2=C[C@H](C)OC2=O)O1` (some centres not stated), the EC50 is 9.3 µg/mL (≈ 15.6 µM) in the experiment on 1A9/ptx-10 [1]; 16.3 µg/mL (≈ 27.3 µM) with CAKI-1 [2]; 11.8 µg/mL (≈ 19.8 µM) in the experiment on KB [4]; 0.5 µg/mL (≈ 0.838 µM) in the experiment on 1A9; 13.1 µg/mL (≈ 21.9 µM) with HOS [5]; 12 µg/mL (≈ 20.1 µM) in the experiment with A549. Moreover, the EC50 in the experiment on SK-MEL-2 [6] was 13.1 µg/mL (≈ 21.9 µM); in the experiment with HCT-8 it was 14.2 µg/mL (≈ 23.8 µM); in the experiment on PC-3, 7.8 µg/mL (≈ 13.1 µM); in the experiment on KB [7], 17 µg/mL (≈ 28.5 µM). This molecule also registered an Inhibition with MCF7 [3] of 57%.
With `CCCCCC[C@@H](O)CCC[C@H](O)[C@@H]1CC[C@@H]([C@H](O)CC[C@@H](O)[C@@H]2CC[C@@H](CCCCCCCCCC3=C[C@@H](C)OC3=O)O2)O1` [Squamostatin-A], the EC50 in the experiment with CAKI-1 [2] is above 20 µg/mL; in the experiment with KB [4], above 20 µg/mL; in the experiment with 1A9, 0.0087 µg/mL (≈ 0.0136 µM); with HOS [5], above 20 µg/mL; in the experiment with A549, above 20 µg/mL; in the experiment on HCT-8, above 20 µg/mL. The EC50 is above 20 µg/mL in the experiment with PC-3, above 20 µg/mL in the experiment on KB [7] and 8 µg/mL (≈ 12.5 µM) in the experiment on MCF7 [10]. Besides, in the experiment on 1A9/ptx-10 [8], the Inhibition is recorded as 40%. For the same molecule, in the experiment on SK-MEL-2 [12], the NA entry was “inactive”.
`CCCCCCCCCCCC[C@H](O)[C@@H]1CC[C@@H]([C@@H](O)CCCCC(=O)CCCCCC2CC(CC(C)=O)C(=O)O2)O1` (some centres not stated) [ISOANNONACINONE]: the EC50 with KB [4] was above 20 µg/mL; in the experiment with 1A9, 2.2 µg/mL (≈ 3.7 µM); in the experiment on A549, above 20 µg/mL; in the experiment on HCT-8, above 20 µg/mL; in the experiment with PC-3 it was above 20 µg/mL; with KB [7], above 20 µg/mL. Moreover, the EC50 in the experiment on MCF7 [10] is above 20 µg/mL. The Inhibition in the experiment on 1A9/ptx-10 [8] is listed as 19%. Also, the NA result in the experiment on SK-MEL-2 [12], in the experiment with HOS [9] and with CAKI-1 [11] was “inactive” throughout.
